The target in one assay is Aurora kinase B (Homo sapiens, UniProt Q96GD4). Nature of the assay: Inhibition of Aurora-B by microplate scintillation counting. In short, it runs like this: (§1)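 Substrates: tetra(LRRWSLG) for Aurora A/B; poly(Ala,Glu,Lys,Tyr)6:2:5:1 for PDGFRβ; poly(Glu,Tyr)4:1 for TIE2 and VEGFR2. Stopped with 2% H3PO4.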
The target in assay [1] is Receptor tyrosine-protein kinase erbB-2 (Homo sapiens, UniProt P04626). Put plainly: Inhibition of ERBB2 by microplate scintillation counting. In short, it runs like this:
(§2)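 Radiometric FlashPlate assay using recombinant kinase (10–200 ng/well) with poly(Glu,Tyr)4:1 substrate. Buffer: 60 mM HEPES-NaOH pH 7.5, 3 mM MgCl2, 3 mM MnCl2, 3 µM orthovanadate, 1.2 mM DTT, PEG 20000, 1 µM [γ-33P]-ATP. Run 80 min at 30 °C, stopped with H3PO4, and 33P incorporation counted.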

Assay [2] concerns the target T1, Angiopoietin-1 receptor (Homo sapiens, UniProt Q02763). Put plainly: Inhibition of TIE2 by microplate scintillation counting.
In assay [3] the target is Vascular endothelial growth factor receptor 2 (Homo sapiens, UniProt P35968). Nature of the assay: Inhibition of VEGFR2 by microplate scintillation counting.
For the next assay, the target named is T2, Aurora kinase A (Homo sapiens, UniProt O14965).
T2 sequence (O14965 whole entry): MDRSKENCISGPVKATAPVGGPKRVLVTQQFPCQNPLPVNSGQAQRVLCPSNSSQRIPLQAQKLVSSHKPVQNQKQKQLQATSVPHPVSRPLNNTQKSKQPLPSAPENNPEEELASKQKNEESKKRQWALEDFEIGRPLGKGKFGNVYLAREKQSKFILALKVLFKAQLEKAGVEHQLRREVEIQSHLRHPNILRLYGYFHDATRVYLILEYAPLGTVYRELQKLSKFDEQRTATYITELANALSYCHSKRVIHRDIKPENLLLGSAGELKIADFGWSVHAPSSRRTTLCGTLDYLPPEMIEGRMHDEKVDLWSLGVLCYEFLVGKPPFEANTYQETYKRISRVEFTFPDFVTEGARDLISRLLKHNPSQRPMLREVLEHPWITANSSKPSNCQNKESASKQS
Put plainly: Inhibition of Aurora-A by microplate scintillation counting. In short, it runs like this: as §1

For assay [4], the target named is Vascular endothelial growth factor receptor 3 (Homo sapiens, UniProt P35916). Put plainly: Inhibition of VEGFR3 by microplate scintillation counting. In short, it runs like this: as §2
Assay [5] deals with T3, Epidermal growth factor receptor (Homo sapiens, UniProt P00533). Put plainly: Inhibition of wild type EGF-R by microplate scintillation counting.
Assay [6] addresses Platelet-derived growth factor receptor beta (Homo sapiens, UniProt P09619). Nature of the assay: Inhibition of PDGFRbeta by microplate scintillation counting. In short, it runs like this: as §1
Assay [7] concerns the target T3, Epidermal growth factor receptor. Nature of the assay: Inhibition of EGFR in human HCT116 cells by cellular phosphorylation assay.
Assay [8] has as its target T1, Angiopoietin-1 receptor. Put plainly: Inhibition of TIE2 in human HCT116 cells by cellular phosphorylation assay. The format is cell-based, HCT-116. In short, it runs like this: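 TIE2 autophosphorylation in cells expressing the receptor. Compound was applied, cells were stimulated, then lysed with phosphoprotein levels preserved. Phosphorylation was quantified by sandwich ELISA with a receptor-specific capture antibody and anti-phosphotyrosine antibody, relative to the stimulated high control.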

In general, IC50 refers to the midpoint of a concentration-inhibition curve. A low value points to higher potency. Broadly, the EC50 is the concentration giving half of the maximal effect. High values mean lower potency in that assay, low ones higher potency in that assay.

Platelet-derived growth factor receptor beta, sequence (P09619 whole entry): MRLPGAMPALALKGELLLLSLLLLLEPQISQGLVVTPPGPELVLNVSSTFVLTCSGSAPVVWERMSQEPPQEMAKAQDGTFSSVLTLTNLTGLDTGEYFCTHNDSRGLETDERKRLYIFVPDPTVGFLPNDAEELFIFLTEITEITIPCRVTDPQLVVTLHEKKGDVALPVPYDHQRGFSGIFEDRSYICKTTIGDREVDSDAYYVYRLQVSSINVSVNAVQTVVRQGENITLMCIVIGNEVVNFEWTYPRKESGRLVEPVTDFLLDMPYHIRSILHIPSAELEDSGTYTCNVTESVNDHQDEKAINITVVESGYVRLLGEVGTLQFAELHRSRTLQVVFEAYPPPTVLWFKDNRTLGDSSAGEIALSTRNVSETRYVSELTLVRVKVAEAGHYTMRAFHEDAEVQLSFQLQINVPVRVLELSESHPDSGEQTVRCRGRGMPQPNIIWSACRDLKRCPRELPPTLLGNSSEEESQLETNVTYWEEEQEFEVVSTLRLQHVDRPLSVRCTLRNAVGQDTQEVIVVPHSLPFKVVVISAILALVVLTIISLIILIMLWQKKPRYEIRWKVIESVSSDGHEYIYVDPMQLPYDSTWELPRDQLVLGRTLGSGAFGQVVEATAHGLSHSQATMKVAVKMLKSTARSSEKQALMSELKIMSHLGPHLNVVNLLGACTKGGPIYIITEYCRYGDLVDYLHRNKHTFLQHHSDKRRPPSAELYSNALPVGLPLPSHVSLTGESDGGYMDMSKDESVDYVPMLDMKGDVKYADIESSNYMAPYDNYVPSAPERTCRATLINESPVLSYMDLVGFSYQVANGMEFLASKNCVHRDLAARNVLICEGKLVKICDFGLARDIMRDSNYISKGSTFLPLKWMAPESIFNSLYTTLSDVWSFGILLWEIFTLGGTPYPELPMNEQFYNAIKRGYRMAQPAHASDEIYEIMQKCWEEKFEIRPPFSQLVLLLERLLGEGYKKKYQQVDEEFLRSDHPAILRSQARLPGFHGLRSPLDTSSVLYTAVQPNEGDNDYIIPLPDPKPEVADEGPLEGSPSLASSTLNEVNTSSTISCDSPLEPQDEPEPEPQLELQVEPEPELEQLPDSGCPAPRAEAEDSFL
Aurora kinase B, sequence (Q96GD4 whole entry): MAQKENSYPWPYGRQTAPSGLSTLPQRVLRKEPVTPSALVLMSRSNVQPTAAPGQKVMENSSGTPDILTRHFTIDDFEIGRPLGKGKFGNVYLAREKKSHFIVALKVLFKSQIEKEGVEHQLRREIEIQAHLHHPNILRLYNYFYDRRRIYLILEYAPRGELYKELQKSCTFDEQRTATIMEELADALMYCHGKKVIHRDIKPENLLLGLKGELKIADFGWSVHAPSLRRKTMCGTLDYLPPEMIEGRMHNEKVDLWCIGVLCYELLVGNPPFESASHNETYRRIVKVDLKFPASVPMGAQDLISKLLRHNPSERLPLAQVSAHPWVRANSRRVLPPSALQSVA
T3 sequence (P00533 whole entry): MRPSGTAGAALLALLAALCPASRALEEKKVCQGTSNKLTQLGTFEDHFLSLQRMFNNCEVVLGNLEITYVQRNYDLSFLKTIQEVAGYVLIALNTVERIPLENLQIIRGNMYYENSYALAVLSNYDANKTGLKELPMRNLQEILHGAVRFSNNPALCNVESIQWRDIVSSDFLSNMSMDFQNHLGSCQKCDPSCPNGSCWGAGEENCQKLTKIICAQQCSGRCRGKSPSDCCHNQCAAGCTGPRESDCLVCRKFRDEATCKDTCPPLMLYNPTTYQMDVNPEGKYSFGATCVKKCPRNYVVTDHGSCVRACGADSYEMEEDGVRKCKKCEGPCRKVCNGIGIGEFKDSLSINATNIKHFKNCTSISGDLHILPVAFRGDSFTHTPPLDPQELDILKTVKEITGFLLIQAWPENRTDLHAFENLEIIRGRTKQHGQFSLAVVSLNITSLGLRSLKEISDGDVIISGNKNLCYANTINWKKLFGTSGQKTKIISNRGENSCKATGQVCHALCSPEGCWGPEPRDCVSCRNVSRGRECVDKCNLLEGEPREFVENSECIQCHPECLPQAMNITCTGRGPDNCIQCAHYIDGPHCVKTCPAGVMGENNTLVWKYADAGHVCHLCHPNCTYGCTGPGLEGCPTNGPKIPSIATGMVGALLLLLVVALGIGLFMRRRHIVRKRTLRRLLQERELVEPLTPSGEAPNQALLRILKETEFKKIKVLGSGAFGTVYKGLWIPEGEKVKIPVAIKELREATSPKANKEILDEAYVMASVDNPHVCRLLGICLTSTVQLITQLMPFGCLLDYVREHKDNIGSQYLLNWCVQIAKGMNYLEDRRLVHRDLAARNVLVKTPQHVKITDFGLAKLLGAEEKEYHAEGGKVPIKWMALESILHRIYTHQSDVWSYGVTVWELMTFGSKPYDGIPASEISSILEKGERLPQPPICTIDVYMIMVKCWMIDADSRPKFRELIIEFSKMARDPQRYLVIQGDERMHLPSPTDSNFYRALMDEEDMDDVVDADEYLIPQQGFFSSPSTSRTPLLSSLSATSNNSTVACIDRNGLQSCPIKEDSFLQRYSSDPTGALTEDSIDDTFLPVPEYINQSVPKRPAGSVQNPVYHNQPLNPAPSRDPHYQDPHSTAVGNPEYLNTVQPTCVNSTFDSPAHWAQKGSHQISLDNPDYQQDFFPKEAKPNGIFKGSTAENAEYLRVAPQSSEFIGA
Vascular endothelial growth factor receptor 3, sequence (P35916 whole entry): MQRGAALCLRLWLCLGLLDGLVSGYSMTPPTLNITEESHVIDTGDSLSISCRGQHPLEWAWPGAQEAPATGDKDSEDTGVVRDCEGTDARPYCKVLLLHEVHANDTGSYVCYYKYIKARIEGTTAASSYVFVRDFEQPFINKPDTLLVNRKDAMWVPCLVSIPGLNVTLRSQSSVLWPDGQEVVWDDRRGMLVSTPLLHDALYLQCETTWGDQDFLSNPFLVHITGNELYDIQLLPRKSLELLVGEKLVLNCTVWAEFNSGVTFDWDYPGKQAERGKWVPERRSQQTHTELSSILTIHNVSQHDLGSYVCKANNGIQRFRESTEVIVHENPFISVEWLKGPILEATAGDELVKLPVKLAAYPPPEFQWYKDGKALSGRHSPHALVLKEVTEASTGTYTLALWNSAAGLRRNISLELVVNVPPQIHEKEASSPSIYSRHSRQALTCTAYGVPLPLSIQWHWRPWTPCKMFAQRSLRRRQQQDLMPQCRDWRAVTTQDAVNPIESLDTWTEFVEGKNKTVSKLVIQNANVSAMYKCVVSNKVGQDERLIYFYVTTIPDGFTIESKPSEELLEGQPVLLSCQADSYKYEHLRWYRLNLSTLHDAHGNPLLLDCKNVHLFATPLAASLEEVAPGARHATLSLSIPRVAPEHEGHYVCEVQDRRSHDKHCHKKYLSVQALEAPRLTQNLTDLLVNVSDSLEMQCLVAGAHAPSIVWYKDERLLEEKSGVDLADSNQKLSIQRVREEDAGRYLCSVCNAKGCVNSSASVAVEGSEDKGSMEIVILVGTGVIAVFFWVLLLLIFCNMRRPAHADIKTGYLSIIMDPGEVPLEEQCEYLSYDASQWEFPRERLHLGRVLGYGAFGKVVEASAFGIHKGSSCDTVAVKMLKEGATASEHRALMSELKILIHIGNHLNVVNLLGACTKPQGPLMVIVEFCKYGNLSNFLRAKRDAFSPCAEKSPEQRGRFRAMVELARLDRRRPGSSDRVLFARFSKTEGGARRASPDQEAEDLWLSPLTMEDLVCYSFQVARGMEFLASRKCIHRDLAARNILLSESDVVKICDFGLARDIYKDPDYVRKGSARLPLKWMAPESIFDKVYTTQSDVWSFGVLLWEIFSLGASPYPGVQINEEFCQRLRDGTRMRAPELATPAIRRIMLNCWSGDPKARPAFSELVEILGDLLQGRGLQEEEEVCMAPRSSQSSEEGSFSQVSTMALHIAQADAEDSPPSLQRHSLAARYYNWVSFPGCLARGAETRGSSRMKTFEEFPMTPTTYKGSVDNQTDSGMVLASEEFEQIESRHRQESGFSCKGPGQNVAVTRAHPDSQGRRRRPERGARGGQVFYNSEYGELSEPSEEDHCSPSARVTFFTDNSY

Turning to `COc1cc2c(Nc3ccc(-c4nc5ccccc5s4)cc3)ncnc2cc1OCCCN1CCN(C)CC1`, the IC50 turned out to be 60 nM at Aurora kinase B; 100 nM in assay [1]; 54 nM against Angiopoietin-1 receptor [2]; 12 nM in assay [3]; 14 nM against Aurora kinase A; 69 nM in [4]. Moreover, the IC50 in assay [5] is 46 nM; in assay [6], 1400 nM.
For the compound `COc1cc2ncnc(Nc3ccc(-c4nc5cc(C(F)(F)F)ccc5s4)cc3)c2cc1OCCCN1CCN(C)CC1`, the IC50 was 2100 nM on Aurora kinase B; more than 10000 nM in assay [1]; more than 10000 nM on Angiopoietin-1 receptor [2]; 1200 nM against Aurora kinase A; more than 10000 nM in assay [5]; more than 10000 nM in [6].
As for `COc1cc2c(Nc3ccc(-c4nc5ccc(Cl)cc5s4)cc3)ncnc2cc1OCCCN1CCN(C)CC1`, the half-inhibitory concentration (IC50) against Aurora kinase B came to 64 nM; in assay [1], 2300 nM; on Angiopoietin-1 receptor [2] it was 410 nM; in assay [3] it was 2500 nM; at Aurora kinase A, 54 nM; in assay [4], 9300 nM. In addition, the figures for the IC50 in [5] and in assay [6] were 260 nM and 8000 nM, respectively.
As for `COc1cc2c(Nc3ccc(-c4nc5ccccc5s4)c(F)c3)ncnc2cc1OCCCN1CCN(C)CC1`, the IC50 against Aurora kinase B stood at 27 nM; in assay [1] it was 300 nM; against Angiopoietin-1 receptor [2], 9 nM; in assay [3], 44 nM; on Aurora kinase A it was 9 nM; in assay [4], 210 nM. In addition, the values for the IC50 in assay [5] and in assay [6] were 430 nM and 2100 nM, respectively. The EC50 (in assay [7]; at Angiopoietin-1 receptor [8]) was more than 10000 nM each time.
For `COc1cc2ncnc(Nc3ccc(-c4nc5ccccc5s4)c(OC)c3)c2cc1OCCCN1CCN(C)CC1`, the IC50 is more than 10000 nM at Aurora kinase B; 47 nM in assay [1]; 1400 nM on Angiopoietin-1 receptor [2]; 1600 nM at Aurora kinase A; 15 nM in assay [5]; 3800 nM in [6].
On to `COc1cc2ncnc(Nc3ccc(-c4nc5ccccc5s4)c(Cl)c3)c2cc1OCCCN1CCN(C)CC1`, for which the IC50 against Aurora kinase B came to 4800 nM; in assay [1], 180 nM; on Angiopoietin-1 receptor [2], 510 nM; against Aurora kinase A, 690 nM; in [5] it was 44 nM; in assay [6], 7700 nM.
Regarding `COc1cc2c(Nc3ccc(-c4nc5ccccc5s4)cc3OC(F)(F)F)ncnc2cc1OCCCN1CCN(C)CC1`, the IC50 against Aurora kinase B was 520 nM; in assay [1], more than 10000 nM; on Angiopoietin-1 receptor [2], 590 nM; in [3], more than 10000 nM; against Aurora kinase A, 290 nM; in [4], more than 10000 nM. Further, the IC50 in assay [5] was more than 10000 nM; in assay [6] it was 9100 nM.
Take `COc1cc2c(Nc3ccc(-c4nc5ccccc5s4)c(C)c3)ncnc2cc1OCCCN1CCN(C)CC1`: the IC50 worked out at 260 nM against Aurora kinase B; 68 nM against Angiopoietin-1 receptor [2]; 350 nM in [3]; 230 nM at Aurora kinase A; 1500 nM in assay [4]; 7900 nM in assay [6].
As for `COc1cc2ncnc(Nc3ccc(-c4nc5ccccc5s4)cc3)c2cc1OCCCN1CCN(C)CC1`, the IC50 on Aurora kinase B was 510 nM; in assay [1], 2200 nM; at Aurora kinase A, 110 nM; in [6], 3800 nM.
With `COc1cc2c(N(C)c3ccc(-c4nc5ccccc5s4)c(OC)c3)ncnc2cc1OCCCN1CCN(C)CC1`, the IC50 on Aurora kinase B was 8000 nM; against Angiopoietin-1 receptor [2], more than 10000 nM; in assay [3], more than 10000 nM; against Aurora kinase A it was 3300 nM; in [4], more than 10000 nM; in assay [6] it was more than 10000 nM.
Take `COc1cc2c(Nc3ccc(-c4nc5ccccc5s4)c(Cl)c3)ncnc2cc1OCCCN1CCN(C)CC1`: the IC50 on Aurora kinase B worked out at 78 nM; in [1], 38 nM; against Angiopoietin-1 receptor [2], 37 nM; in [3], 120 nM; against Aurora kinase A, 27 nM; in assay [4] it was 470 nM. For the same compound, half-maximal inhibition in assay [6] (IC50) required 3600 nM. At Angiopoietin-1 receptor [8], this compound had an EC50 of 10000 nM.
For the compound `COc1cc2ncnc(Nc3ccc(-c4nc5ccccc5s4)cc3O)c2cc1OC`, the IC50 at Aurora kinase B was 4200 nM; in assay [3], 6900 nM; against Aurora kinase A, more than 10000 nM; in assay [5], 2200 nM.
With `COc1cc2c(Nc3ccc(-c4nc5ccccc5s4)cc3C)ncnc2cc1OCCCN1CCN(C)CC1`, the IC50 against Aurora kinase B worked out at 440 nM; in assay [1] it was 490 nM; at Angiopoietin-1 receptor [2], 38 nM; against Aurora kinase A, 340 nM; in assay [4], 340 nM; in assay [6], 6700 nM.
In the case of `COc1cc2ncnc(Nc3ccc(-c4nc5ccccc5s4)c(F)c3)c2cc1OCCCN1CCN(C)CC1`, the IC50 at Aurora kinase B was 670 nM; in assay [1], more than 10000 nM; on Angiopoietin-1 receptor [2], 3100 nM; against Aurora kinase A, 200 nM; in [5], 2300 nM; in [6], 8700 nM.
Take `COc1cc2ncnc(Nc3ccc(-c4nc5ccccc5s4)cc3O)c2cc1OCCCN1CCN(C)CC1`: the IC50 on Aurora kinase B is 800 nM; in assay [1] it was 2300 nM; against Angiopoietin-1 receptor [2] it was 880 nM; against Aurora kinase A it was 800 nM; in assay [5] it was 230 nM; in assay [6] it was more than 10000 nM.
In the case of `COc1cc2ncnc(Nc3ccc(-c4nc5ccccc5s4)cc3C)c2cc1OCCCN1CCN(C)CC1`, the IC50 was more than 10000 nM at Aurora kinase B; 5900 nM in [1]; 350 nM against Angiopoietin-1 receptor [2]; 9400 nM on Aurora kinase A; 1400 nM in assay [5]; more than 10000 nM in assay [6].
For the compound `COc1cc2ncnc(Nc3ccc(-c4nc5cc(Cl)ccc5s4)cc3)c2cc1OCCCN1CCN(C)CC1`, the IC50 was 500 nM against Aurora kinase B; more than 10000 nM in assay [1]; 4000 nM at Angiopoietin-1 receptor [2]; 400 nM against Aurora kinase A; more than 10000 nM in assay [5]; 9900 nM in assay [6].
On to `COc1cc2c(Nc3ccc(-c4nc5ccc(Cl)cc5s4)cc3F)ncnc2cc1OCCCN1CCN(C)CC1`, for which the IC50 on Aurora kinase B is 90 nM; in assay [1], more than 10000 nM; against Angiopoietin-1 receptor [2], 615 nM; in assay [3] it was 2250 nM; against Aurora kinase A it was 85 nM; in assay [4], 3000 nM. Moreover, the IC50 worked out at 6200 nM in [5] and 9200 nM in assay [6].
With `COc1ccc2nc(-c3ccc(Nc4ncnc5cc(OCCCN6CCN(C)CC6)c(OC)cc45)cc3)sc2c1`, the IC50 on Aurora kinase B is 48 nM; in [1] it was 130 nM; against Angiopoietin-1 receptor [2], 390 nM; in assay [3], 690 nM; on Aurora kinase A, 62 nM; in [4], 1900 nM. Also, the values for the IC50 in assay [5] and in assay [6] were 200 nM and more than 10000 nM, respectively.
With `COc1cc(-c2nc3ccccc3s2)ccc1Nc1ncnc2cc(OC)c(OC)cc12`, the IC50 was more than 10000 nM at Aurora kinase B, more than 10000 nM in assay [3], more than 10000 nM at Aurora kinase A and 63 nM in assay [5].
Consider `COc1cc2ncnc(Nc3ccc(-c4nc5ccccc5s4)cc3F)c2cc1OCCCN1CCN(C)CC1`, for which the IC50 on Aurora kinase B was 410 nM; in assay [1], more than 10000 nM; at Angiopoietin-1 receptor [2] it was 360 nM; on Aurora kinase A, 390 nM; in assay [5], 4500 nM; in assay [6] it was 10000 nM.
With `COc1cc2c(Nc3ccc(-c4nc5ccccc5s4)cc3O)ncnc2cc1OCCCN1CCN(C)CC1`, the IC50 against Aurora kinase B worked out at 270 nM; in [1], 3600 nM; at Angiopoietin-1 receptor [2] it was 230 nM; in [3], 280 nM; at Aurora kinase A it was 230 nM; in [4], 4500 nM. For the same compound, the results for the IC50 in assay [5] and in [6] were 350 nM and more than 10000 nM, respectively.
Turning to `COc1cc2ncnc(Nc3ccc(-c4nc5ccccc5s4)c(O)c3)c2cc1OCCCN1CCN(C)CC1`, the IC50 at Aurora kinase B was 640 nM; in assay [1] it was more than 10000 nM; against Angiopoietin-1 receptor [2], 5300 nM; on Aurora kinase A, 300 nM; in assay [5], 3300 nM; in assay [6], 10000 nM.
For the compound `COc1cc2ncnc(Nc3ccc(-c4nc5ccccc5s4)cc3)c2cc1OC`, the IC50 in assay [3] was determined as 6300 nM.
Regarding `COc1cc(-c2nc3ccccc3s2)ccc1Nc1ncnc2cc(OC)c(OCCCN3CCN(C)CC3)cc12`, the IC50 was 1900 nM on Aurora kinase B; more than 10000 nM in [1]; 6100 nM against Angiopoietin-1 receptor [2]; 1300 nM at Aurora kinase A; more than 10000 nM in [5]; more than 10000 nM in [6].

These data come from ChEMBL document CHEMBL1152560, “Substituted 2-arylbenzothiazoles as kinase inhibitors: hit-to-lead optimization” (Bioorg Med Chem, 2009).
